Assay results taken from ChEMBL document CHEMBL1122338, “Mutagenicity and chemistry of N-nitroso-N-(p-substituted-benzyl)methylamines” (1983).
Several values for one entry are separate records, joined by “and”; a condition that tells them apart may be missing. Equal entries are not always repeated.

Experiments:
S9 [1] = assay: (§1) Activity expressed as no. of revertants per plate in strain TA1535 with and without hamster S9 cells (3 mg/plate) at the dose of 5 ug; assay type: functional, Cricetulus griseus
S9 [2] = assay: (§2) Activity expressed as no. of revertants per plate in strain TA1535 with hamster S9 cells (3 mg/plate); assay type: functional, Cricetulus griseus
S9 [3] = assay: (§3) Activity expressed as no. of revertants per plate in strain TA1535 with and without hamster S9 cells (3 mg/plate) at the dose of 10 ug; assay type: functional, Cricetulus griseus
S9 [4] = assay: (§4) Activity expressed as no. of revertants per plate in strain TA1535 with and without hamster S9 cells (3 mg/plate) at the dose of 1 ug; assay type: functional, Cricetulus griseus
S9 [5] = assay: (§5) Activity expressed as no. of revertants per plate in strain TA1535 with and without hamster S9 cells (3 mg/plate) at the dose of 2.5 ug; assay type: functional, Cricetulus griseus
S9 [6] = assay: Activity expressed as no. of revertants per plate in strain TA1535 with and without hamster S9 cells (3 mg/plate) at the dose of 25 ug; assay type: functional, Cricetulus griseus
Salmonella typhimurium = assay: Activity expressed as no. of revertants per plate in Salmonella Typhimurium TA1535 with and without hamster S9 cells (3 mg/plate) at the dose of 50 ug; assay type: functional, Salmonella enterica subsp. enterica serovar Typhimurium
S9 [7] = assay: Activity expressed as no. of revertants per plate in strain TA1535 with and without hamster S9 cells (3 mg/plate) at the dose of 1000 ug; assay type: functional, Cricetulus griseus
S9 [8] = assay: Activity expressed as no. of revertants per plate in strain TA1535 with and without hamster S9 cells (3 mg/plate) at the dose of 100 ug; assay type: functional, Cricetulus griseus
S9 [9] = assay: (§6) Activity expressed as no. of revertants per plate in strain TA1535 with and without hamster S9 cells (3 mg/plate) at the dose of 250 ug; assay type: functional, Cricetulus griseus
S9 [10] = assay: (§7) Activity expressed as no. of revertants per plate in strain TA1535 with and without hamster S9 cells (3 mg/plate) at the dose of 500 ug; assay type: functional, Cricetulus griseus
S9 [11] = assay: Activity expressed as no. of revertants per plate in strain TA1535 without hamster S9 cells (3 mg/plate) at the dose of 250 ug; assay type: functional, Cricetulus griseus
In short: (§8)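 Ames plate incorporation test in Salmonella TA1535 (base-pair substitution detector), with or without Aroclor 1254-induced hamster S9 mix (3 mg/plate). Doses span a 10-point range of 1–1000 μg/plate. At least two independent dose-response studies, each on duplicate plates; mean revertants per plate reported. Counts are significant when above twice the historical or twice the current control mean, whichever is greater.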

S9 [12] = assay: Activity expressed as no. of revertants per plate in strain TA1535 without hamster S9 cells (3 mg/plate) at the dose of 50 ug; assay type: functional, Cricetulus griseus; in short: as §8
S9 [13] = assay: as §6; assay type: functional, Cricetulus griseus; in short: as §8; remark: listed apart in the source
S9 [14] = assay: as §5; assay type: functional, Cricetulus griseus; in short: as §8; remark: listed apart in the source
S9 [15] = assay: as §7; assay type: functional, Cricetulus griseus; in short: as §8; remark: listed apart in the source
S9 [16] = assay: as §1; assay type: functional, Cricetulus griseus; in short: as §8; remark: listed apart in the source
S9 [17] = assay: as §2; assay type: functional, Cricetulus griseus; in short: as §8; remark: listed apart in the source
S9 [18] = assay: as §4; assay type: functional, Cricetulus griseus; in short: as §8; remark: listed apart in the source
S9 [19] = assay: as §7; assay type: functional, Salmonella enterica subsp. enterica serovar Typhimurium; in short: as §8
S9 [20] = assay: as §3; assay type: functional, Cricetulus griseus; in short: as §8; remark: listed apart in the source

| SMILES | Activity (S9 [1]) | Activity (S9 [2]) | Activity (S9 [3]) | Activity (S9 [4]) | Activity (S9 [5]) | Activity (S9 [6]) | Activity (S9 [8]) | Activity (S9 [9]) | further results |
| --- | --- | --- | --- | --- | --- | --- | --- | --- | --- |
| CN(Cc1ccc(C#N)cc1)N=O | 29 | 21 and 13 | 23 and 32 | 25 and 14 | 26 and 19 | 29 and 45 |  |  |  |
| CN(Cc1ccc([N+](=O)[O-])cc1)N=O | 14 and 11 | 13 and 9 | 10 and 12 | 17 and 11 | 18 and 15 | 13 and 27 |  |  |  |
| CN(Cc1ccc(C(=O)O)cc1)N=O | 13 and 6 | 11 and 6 |  | 12 and 8 | 12 and 6 | 6 and 4 | 13 and 10 | 15 and 7 | Activity (Salmonella typhimurium): 8 and 5 and 10 and 7; Activity (S9 [7]): 14 and 9; Activity (S9 [10]): 10 and 8 |
| CN(Cc1ccccc1)N=O | 15 and 24 | 14 and 20 | 12 | 14 and 21 | 18 and 24 | 18 and 24 | 17 and 44 | 23 and 58 |  |
| COc1ccc(CN(C)N=O)cc1 | 15 and 10 | 11 and 8 | 24 and 14 | 10 and 13 | 21 and 19 | 18 and 17 | 15 and 44 | 56 | Activity (Salmonella typhimurium): 11 and 26; Activity (S9 [11]): 20; Activity (S9 [12]): 19 |
| CN(Cc1ccc(F)cc1)N=O | 12 and 10 | 14 and 6 | 13 and 8 | 15 and 8 | 16 and 7 | 13 and 17 |  | 39 | Activity (S9 [7]): 16; Activity (S9 [13]): 17; Activity (S9 [10]): 21 and 50 |
| CN(Cc1ccc(Cl)cc1)N=O |  | 13 |  |  |  |  |  |  | Activity (S9 [14]): 18 and 15; Activity (S9 [15]): 10; Activity (S9 [16]): 20 and 17; Activity (S9 [17]): 19; Activity (S9 [18]): 13 and 9; Activity (S9 [19]): 913; Activity (S9 [20]): 12 and 32 |
